Experimental data collected from several papers.
Protocols differ between the studies behind these lines.

Compound | cell line | test | setting | IC50 [µM]
C#CCOc1ccc(/C=C/c2cc(OC)cc(OC)c2-c2cnnn2C(=O)NCCc2ccccc2)cc1 | RAW264.7 | NO release, inhibitor, Griess | 24 h, LPS-stimulated | 11.7
CC(C)c1ccccc1[C@@H]1CCCN1C1CC2(CCN(c3ccc(C(=O)NS(=O)(=O)c4ccc(NC[C@H]5CC[C@](C)(O)CC5)c([N+](=O)[O-])c4)c(Oc4cnc5[nH]ccc5c4)c3)CC2)C1 | HL-60 | cell growth or viability, ATP luminescence | 48 h | 0.381
CC#CCOc1ccc(/C=C/c2cc(OC)cc(OC)c2-c2cnnn2C(=O)NCCc2ccccc2)cc1 | RAW264.7 | NO release, inhibitor, Griess | 24 h, LPS-stimulated | 6.1
CC1(C)CCC(CN2CCN(c3ccc(C(=O)NS(=O)(=O)c4ccc(NCC5CCOCC5)c([N+](=O)[O-])c4)c(Oc4cnc5[nH]ccc5c4)c3)CC2)=C(c2ccc(Cl)cc2)C1 | Maver1 | cell growth or viability, ATP luminescence | 48 h | 0.0065
COc1cc(NC(=O)C2=C(C)NC(C)=C(C(=O)Nc3cc(OC)c(Cl)cc3OC)C2c2ccc(O)cc2)c(OC)cc1Cl | Vero | cell growth or viability, MTT | – | 51.8
COc1cc2c3c(n(CCCN4CCOCC4)c(=O)c2cc1OC)-c1nc2c(cc1C3=O)OCO2 | HL-60 | cell growth or viability, MTS | 72 h | > 2
COc1cc(NC(=O)c2ccccn2)ccc1S(N)(=O)=O | RAW264.7 | cell growth or viability, MTT | 48 h | > 100
COc1cccc2c1C(=O)c1c(O)c3c(c(O)c1C2=O)C[C@@](O)(C(=O)CO)C[C@@H]3O[C@H]1C[C@H](N)[C@H](O)[C@H](C)O1 | NCI-H1299 | cell growth or viability, MTT | 72 h | 0.77
COc1cc2c3c(n(CCCNC(C)C)c(=O)c2cc1OC)-c1nc2c(cc1C3=O)OCO2 | HL-60 | cell growth or viability, MTS | 72 h | 0.328
COc1cc(NC(=O)c2ccco2)ccc1S(N)(=O)=O | RAW264.7 | cell growth or viability, MTT | 48 h | > 100
COc1cc2c(NC3CCN(CCCC(=O)NCCCCCCCCCCCC(=O)N[C@H](C(=O)N4C[C@H](O)C[C@H]4C(=O)NCc4ccc(-c5scnc5C)cc4)C(C)(C)C)CC3)nc(N3CCC(F)(F)CC3)nc2cc1OCCCN1CCCC1 | 22Rv1 | cell growth or viability, CCK-8 | 7 days | 4.1
COc1cc2c3c(n(CCCn4ccnc4)c(=O)c2cc1OC)-c1nc2c(cc1C3=O)OCO2 | HL-60 | cell growth or viability, MTS | 72 h | > 2
CC#CCOc1ccc(/C=C/c2cc(OC)cc(OC)c2-c2cnnn2C(=O)NC(C)C)cc1 | RAW264.7 | NO release, inhibitor, Griess | 24 h, LPS-stimulated | 5.5
C=C(F)C(=O)N1CCN(c2nc(OC[C@@H]3CCCN3C)nc3c2CCN(c2cccc4cccc(Cl)c24)C3)C[C@@H]1CC#N | Lu-65 | cell growth or viability, ATP luminescence | 3D culture | 0.00188
C#CCOc1ccc(/C=C/c2cc(OC)cc(OC)c2-c2cnnn2C(=O)NCC)cc1 | RAW264.7 | NO release, inhibitor, Griess | 24 h, LPS-stimulated | 10.6
CCOc1ccc(C(=O)Nc2ccc(S(N)(=O)=O)c(OC)c2)cc1 | RAW264.7 | cell growth or viability, MTT | 48 h | > 100
COc1ccc(NC(=O)C2=C(C)NC(C)=C(C(=O)Nc3ccc(OC)cc3OC)C2c2ccccc2)c(OC)c1 | Vero | cell growth or viability, MTT | – | 86.5
